In ChEMBL document CHEMBL1139391, “Synthesis and structure-activity relationship of benzetimide derivatives as human CXCR3 antagonists” (Bioorg Med Chem Lett, 2008):

Columns and labels:
[1] = target: T1, C-X-C chemokine receptor type 3 (Homo sapiens, UniProt P49682); assay: Antagonist activity at human CXCR3 expressed in CHO cells assessed as inhibition of ITAC-stimulated [35S]GTPgammaS binding pretreated 30 mins before ITAC challenge; assay type: functional, cell-based
T1 sequence (P49682 whole entry): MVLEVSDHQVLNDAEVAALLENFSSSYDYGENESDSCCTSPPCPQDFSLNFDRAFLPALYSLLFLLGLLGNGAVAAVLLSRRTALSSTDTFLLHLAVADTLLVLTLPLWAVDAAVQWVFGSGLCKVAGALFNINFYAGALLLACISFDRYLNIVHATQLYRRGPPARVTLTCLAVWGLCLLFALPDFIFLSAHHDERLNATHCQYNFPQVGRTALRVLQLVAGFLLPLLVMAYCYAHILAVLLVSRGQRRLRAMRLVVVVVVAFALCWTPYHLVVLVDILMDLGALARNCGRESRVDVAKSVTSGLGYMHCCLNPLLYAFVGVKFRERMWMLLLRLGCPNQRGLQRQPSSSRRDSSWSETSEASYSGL

[2] = target: T2, Muscarinic acetylcholine receptor M1 (Homo sapiens, UniProt P11229); assay: Binding affinity to human muscarinic M1 receptor
T2 sequence (P11229 whole entry): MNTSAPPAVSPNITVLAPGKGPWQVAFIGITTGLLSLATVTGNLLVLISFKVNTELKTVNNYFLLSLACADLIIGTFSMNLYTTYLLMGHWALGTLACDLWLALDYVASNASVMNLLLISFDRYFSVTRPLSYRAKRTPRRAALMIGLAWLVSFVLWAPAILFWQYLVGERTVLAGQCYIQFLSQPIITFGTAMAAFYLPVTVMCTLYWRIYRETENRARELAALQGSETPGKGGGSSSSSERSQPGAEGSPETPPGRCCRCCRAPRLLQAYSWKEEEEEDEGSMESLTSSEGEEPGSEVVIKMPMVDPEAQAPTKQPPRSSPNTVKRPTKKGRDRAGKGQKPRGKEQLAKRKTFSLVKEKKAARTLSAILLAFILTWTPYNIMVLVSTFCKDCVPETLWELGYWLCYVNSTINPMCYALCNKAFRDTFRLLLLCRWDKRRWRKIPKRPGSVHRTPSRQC

[3] = target: T3, Muscarinic acetylcholine receptor M2 (Homo sapiens, UniProt P08172); assay: Binding affinity to human muscarinic M2 receptor
T3 sequence (P08172 whole entry): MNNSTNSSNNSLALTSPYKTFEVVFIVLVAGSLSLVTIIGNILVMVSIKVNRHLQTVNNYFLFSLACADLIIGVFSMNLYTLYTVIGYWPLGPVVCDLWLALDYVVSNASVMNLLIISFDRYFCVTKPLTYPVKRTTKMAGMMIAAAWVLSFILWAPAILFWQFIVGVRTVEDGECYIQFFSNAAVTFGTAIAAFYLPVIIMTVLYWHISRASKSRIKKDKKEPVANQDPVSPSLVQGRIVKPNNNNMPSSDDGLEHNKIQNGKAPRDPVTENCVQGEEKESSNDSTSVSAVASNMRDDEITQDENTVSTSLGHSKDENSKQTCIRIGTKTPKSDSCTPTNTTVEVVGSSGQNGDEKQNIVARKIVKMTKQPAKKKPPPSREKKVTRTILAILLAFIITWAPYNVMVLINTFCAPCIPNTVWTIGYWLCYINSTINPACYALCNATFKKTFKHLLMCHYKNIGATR

[4] = target: Muscarinic acetylcholine receptor M3 (Homo sapiens, UniProt P20309); assay: Binding affinity to human muscarinic M3 receptor
Muscarinic acetylcholine receptor M3, sequence (P20309 whole entry): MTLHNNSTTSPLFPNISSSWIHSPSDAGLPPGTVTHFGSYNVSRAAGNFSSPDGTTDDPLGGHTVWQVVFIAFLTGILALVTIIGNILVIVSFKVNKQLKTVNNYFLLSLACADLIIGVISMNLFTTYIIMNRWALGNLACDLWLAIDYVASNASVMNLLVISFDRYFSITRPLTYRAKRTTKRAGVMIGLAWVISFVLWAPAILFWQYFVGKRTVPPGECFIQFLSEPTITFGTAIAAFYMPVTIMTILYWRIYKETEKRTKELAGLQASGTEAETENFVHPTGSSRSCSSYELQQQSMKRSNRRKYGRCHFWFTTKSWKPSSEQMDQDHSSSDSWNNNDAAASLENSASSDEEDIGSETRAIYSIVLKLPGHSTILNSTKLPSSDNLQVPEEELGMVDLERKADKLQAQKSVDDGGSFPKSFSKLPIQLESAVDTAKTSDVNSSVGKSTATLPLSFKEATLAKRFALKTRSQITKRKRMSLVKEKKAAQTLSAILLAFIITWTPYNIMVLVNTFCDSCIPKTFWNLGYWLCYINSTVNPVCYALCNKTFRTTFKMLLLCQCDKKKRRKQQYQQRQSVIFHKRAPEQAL

PBMC = assay: Reduction of ITAC-induced migration in PHA/IL-2 activated human PBMC pretreated 10 mins before ITAC challenge after 3 hrs by fluorescent plate reader; assay type: functional, cell-based
In short: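 Cells pre-incubated with compound for 10 min at 25 °C. 80,000 cells per well placed on the filter topside, in 6-fold replicates. Lower wells held 3 nM human ITAC. After 3 h at 37 °C, non-migrated cells were removed and migrated cells quantified by fluorescence plate reader.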

[5] = target: T1, C-X-C chemokine receptor type 3; assay: Displacement of [125I]ITAC from CXCR3 in PHA/IL-2 activated human PBMC pretreated 30 mins before [125I]ITAC challenge after 1 hr by liquid scintillation counter
In short: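 Pre-incubated with compound for 30 min. 80 pM [125I]-ITAC (2000 Ci/mmol) added for 60 min at 4 °C. Harvested on polyethyleneimine-presoaked GF/B filters; radioactivity counted by liquid scintillation.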

[6] = target: T4, C-C chemokine receptor type 1 (Homo sapiens) (UniProt P32246); assay: Displacement of [125I]MIP1alpha from human CCR1 expressed in CHO cells at 10 uM; assay type: cell-based
T4 sequence (whole entry): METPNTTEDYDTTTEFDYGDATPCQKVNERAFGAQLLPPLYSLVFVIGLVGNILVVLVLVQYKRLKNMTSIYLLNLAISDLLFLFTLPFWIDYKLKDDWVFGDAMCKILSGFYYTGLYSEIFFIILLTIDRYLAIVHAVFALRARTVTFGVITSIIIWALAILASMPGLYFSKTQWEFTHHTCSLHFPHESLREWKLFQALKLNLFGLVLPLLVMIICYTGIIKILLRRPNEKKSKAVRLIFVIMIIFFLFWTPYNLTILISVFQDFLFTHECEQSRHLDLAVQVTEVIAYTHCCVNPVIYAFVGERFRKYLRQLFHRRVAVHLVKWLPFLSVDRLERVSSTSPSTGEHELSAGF

[7] = target: C-C chemokine receptor type 2 (Homo sapiens) (UniProt P41597); assay: Displacement of [125I]MCP1 from human CCR2 expressed in CHO cells at 10 uM; assay type: cell-based
C-C chemokine receptor type 2 (Homo sapiens), sequence (P41597 whole entry, looked up): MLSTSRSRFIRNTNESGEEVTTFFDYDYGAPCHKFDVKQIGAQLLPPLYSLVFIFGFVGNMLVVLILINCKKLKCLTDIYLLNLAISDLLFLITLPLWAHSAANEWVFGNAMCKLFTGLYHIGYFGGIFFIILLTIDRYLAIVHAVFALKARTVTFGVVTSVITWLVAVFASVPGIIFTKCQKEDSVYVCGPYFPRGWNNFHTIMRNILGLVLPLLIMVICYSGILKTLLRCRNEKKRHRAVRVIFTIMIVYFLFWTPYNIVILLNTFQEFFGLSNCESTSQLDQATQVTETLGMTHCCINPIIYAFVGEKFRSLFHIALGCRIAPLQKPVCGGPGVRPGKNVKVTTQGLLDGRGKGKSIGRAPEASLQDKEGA

[8] = target: T5, C-C chemokine receptor type 4 (Homo sapiens) (UniProt P51679); assay: Displacement of [125I]TARC from human CCR4 expressed in CHO cells at 10 uM; assay type: cell-based
T5 sequence (whole entry): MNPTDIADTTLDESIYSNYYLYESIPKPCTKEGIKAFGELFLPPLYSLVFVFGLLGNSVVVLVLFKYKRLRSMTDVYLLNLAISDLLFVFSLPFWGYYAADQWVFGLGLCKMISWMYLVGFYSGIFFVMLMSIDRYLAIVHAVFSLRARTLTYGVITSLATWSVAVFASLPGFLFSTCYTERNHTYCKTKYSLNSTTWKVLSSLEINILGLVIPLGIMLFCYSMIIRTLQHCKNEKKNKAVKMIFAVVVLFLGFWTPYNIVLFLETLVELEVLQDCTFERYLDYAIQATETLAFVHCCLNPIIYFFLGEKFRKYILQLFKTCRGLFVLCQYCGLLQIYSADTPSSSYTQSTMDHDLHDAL

[9] = target: Interleukin-8 receptors, CXCR1/CXCR2 (Homo sapiens) (UniProt P25025+P25024); assay: Displacement of [125I]IL8 from human CXCR1/2 expressed in CHO cells at 10 uM; assay type: cell-based
[10] = target: T6, CX3C chemokine receptor 1 (Homo sapiens) (UniProt P49238); assay: Displacement of [125I]fractalkine from human […] expressed in CHO cells at 10 uM; assay type: cell-based
T6 sequence (whole entry): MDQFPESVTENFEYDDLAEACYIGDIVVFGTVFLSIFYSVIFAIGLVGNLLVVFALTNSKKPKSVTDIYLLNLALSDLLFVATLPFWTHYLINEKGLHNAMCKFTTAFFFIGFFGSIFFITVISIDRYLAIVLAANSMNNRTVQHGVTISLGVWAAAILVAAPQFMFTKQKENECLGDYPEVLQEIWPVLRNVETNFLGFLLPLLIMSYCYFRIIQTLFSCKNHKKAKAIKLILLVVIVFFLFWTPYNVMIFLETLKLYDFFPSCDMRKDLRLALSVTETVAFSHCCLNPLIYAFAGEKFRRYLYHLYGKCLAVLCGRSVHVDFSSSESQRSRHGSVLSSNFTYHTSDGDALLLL

IC50 [1]	IC50 [2]	IC50 [3]	IC50 [4]	IC50 [5]	inhibition [6]	inhibition [7]	inhibition [8]	inhibition [9]	inhibition [10]	Structure (SMILES)	IC50 (PBMC)
610 nM	9600 nM	> 10000 nM	> 10000 nM	330 nM	–	–	–	–	–	O=C1CCC(c2ccccc2)(C2CCN(Cc3ccc(Br)cc3)CC2)C(=O)N1 (stereo in doubt; (-)-1a) [listing 1 of 2 here]	690 nM
–	–	–	–	–	< 25%	< 25%	< 25%	< 25%	< 25%	O=C1CCC(c2ccccc2)(C2CCN(Cc3ccc(Br)cc3)CC2)C(=O)N1 (stereo in doubt; (-)-1a) [listing 2 of 2 here]	–
